Reference: ChEMBL document CHEMBL3817782, “Synthesis, Structural Elucidation, and Biological Evaluation of NSC12, an Orally Available Fibroblast Growth Factor (FGF) Ligand Trap for the Treatment of FGF-Dependent Lung Tumors” (J Med Chem, 2016)
≈ marks a conversion by molar mass, not a printed value. Calls of active or inactive are those of the source. The calls are words filed in the database; no cut-off is given here.

How the values were obtained:
NCI-H520 [1] = assay: Antiproliferative activity against human NCI-H520 cells incubated for 72 hrs by PI-staining based flow cytometry; assay type: functional, cell-based; conditions: NCI-H520, 72 h
Outline: (§1)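 H520 cells kept in RPMI plus 10% FBS and cultured 72 h with compound in medium plus 1% DMSO final. Viable PI-negative cells counted by flow cytometry, with absolute counts from the analyzer's counting function.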

[2] = Antiproliferative activity against mouse LLC cells incubated for 48 hrs by PI-staining based flow cytometry; assay type: functional, cell-based; conditions: Lewis lung carcinoma
Outline: (§2)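 LLC cells kept in DMEM plus 10% heat-inactivated FBS and cultured 48 h with compound in medium plus 1% DMSO final. PI-negative viable cells counted by flow cytometry to give absolute counts.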

[3] = target: T1, Fibroblast growth factor 2 (Homo sapiens, UniProt P09038); assay: Inhibition of human recombinant FGF2 assessed as reduction in HSPG/FGF2/[…] interaction by measuring FGF2 mediated […]-CHO-flg-1A-luc cell to CHO-K1 cell adhesion incubated for 2 hrs by luciferase assay; assay type: cell-based
T1 sequence (P09038 143-288 limits assumed): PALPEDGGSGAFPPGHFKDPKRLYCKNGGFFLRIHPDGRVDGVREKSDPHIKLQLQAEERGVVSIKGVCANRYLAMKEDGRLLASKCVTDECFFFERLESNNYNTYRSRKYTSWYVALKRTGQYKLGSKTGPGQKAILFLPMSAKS
Outline: (§3)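 Wild-type CHO-K1 monolayers fixed in 3% glutaraldehyde for 2 h at 4 °C, quenched with 0.1 M glycine. A745-CHO-flg-1A-luc cells (50 000 cells/cm²) added in serum-free medium plus 10 mM EDTA, with or without 30 ng/mL FGF2, plus increasing compound concentrations in 3% DMSO. Incubated 2 h at 37 °C. Unattached cells washed off; bound-cell luciferase measured. Triplicates.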

Lewis lung carcinoma [4] = assay: Antiangiogenic activity against mouse LLC cells xenografted in C57BL/6 mouse assessed as pale appearance at 7.5 mg/kg administered as oral gavage for 7 days daily; assay type: functional, organism-based
Outline: (§4)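 Eight-week-old C57BL/6 mice given 5 × 10^5 LLC cells sc in the dorsolateral flank in PBS. Dosing started once tumors were palpable: 7.5 mg/kg or vehicle daily by gavage in DMSO/H2O (1:1). Tumors measured in two dimensions, volume taken as (D × d²)/2. At the end, tumors harvested, weighed and photographed. Body weight and clinical signs followed throughout.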

[5] = target: T1, Fibroblast growth factor 2; assay: Binding affinity to human recombinant FGF2 treated for 4 mins measured after 10 mins by surface plasmon resonance spectroscopic analysis
Outline: (§5)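 Human recombinant FGF2 (20 μg/mL in 10 mM sodium acetate, pH 6.0) coupled to an EDC/NHS-activated CM5 chip, with an ethanolamine-blocked dextran reference cell. Compounds injected at 8–150 μM for 4 min (30 μL/min), then 10 min dissociation. Apparent Kd taken from dose-dependent binding. Samples in PBS with 3% DMSO.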

[6] = Kinetic solubility in DMEM buffer/1% DMSO assessed as recovered drug level at 10 uM after 4 hrs by HPLC-MS/MS analysis; assay type: physicochemical; conditions: DMEM buffer with 1% DMSO; read-out: Drug recovery
Outline: (§6)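 Fresh DMSO stocks added 1:100 to DMEM plus 0.4% FBS, giving nominal 10, 6 or 3 μM and 1% DMSO final. Stirred 4 h (250 rpm, rt), centrifuged, supernatant diluted 1:100 in MeCN with internal standard. Quantified by HPLC–MS/MS.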

[7] = Dissociation constant, pKa of the compound in methanol-water mixture at 25 +/- 1 degC by potentiometric pH-metric method; assay type: physicochemical
Outline: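 Potentiometric pH-metric titration in methanol–water mixtures from 40 to 10%. Aqueous pKa extrapolated. Titration curves fitted by nonlinear multiparametric analysis.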

[8] = Kinetic solubility in 3% DMSO solution in PBS up to 30 uM stirred for 5 mins by HPLC-MS/MS analysis; assay type: physicochemical; conditions: buffer
Outline: (§7)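 Fresh DMSO stocks diluted into PBS to nominal 100, 44, 29, 16 and 8.9 μM, 3% DMSO final. Stirred 5 min (250 rpm, rt), centrifuged to remove undissolved material. Supernatant diluted 1:100 in MeCN containing internal standard (100 nM) and quantified by HPLC–ESI-MS/MS.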

[9] = target: T1, Fibroblast growth factor 2; assay: Inhibition of human recombinant FGF2 assessed as suppression of FGF2-stimulated FGFR1 phosphorylation in mouse LLC cells at 25 uM incubated for 20 mins by Western blot analysis; assay type: cell-based
Outline: (§8)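 LLC cells stimulated with FGF2 (30 ng/mL) with or without compound in medium plus 3% DMSO for 20 min. Cells lysed in RIPA buffer with 1% Triton X-100, 0.2% Brij and 1 mM orthovanadate. Immunoblotted with anti-phospho-FGFR1, with β-actin as loading control.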

[10] = Plasma concentration in C57BL/6 mouse at 7.5 mg/kg administered as single dose measured after 30 mins; assay type: ADME, organism-based
Outline: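 Eight-week-old mice given 7.5 mg/kg orally, with blood drawn 30 min, 2 h and 8 h later. Plasma proteins precipitated with acetonitrile containing internal standard (1:2). Analyte quantified by HPLC–ESI-MS/MS against calibration curves in spiked blank mouse plasma (linear 1–500 nM, LOQ 1 nM). Extraction recovery 90–95%.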

Mus musculus [11] = assay: Toxicity in C57BL/6 mouse xenografted with mouse LLC cells assessed as effect on body weight at 7.5 mg/kg administered as oral gavage for 7 days daily; assay type: organism-based; conditions: in vivo, 168 h; outline: as §4
[12] = Kinetic solubility in 3% DMSO solution in PBS at 44 to 100 uM stirred for 5 mins by HPLC-MS/MS analysis; assay type: physicochemical; conditions: buffer; outline: as §7
Mus musculus [13] = assay: Toxicity in C57BL/6 mouse xenografted with mouse LLC cells assessed as effect on clinical parameters at 7.5 mg/kg administered as oral gavage for 7 days daily; assay type: organism-based; conditions: in vivo, 168 h; outline: as §4
Lewis lung carcinoma [14] = assay: Antitumor activity against mouse LLC cells xenografted in C57BL/6 mouse assessed as tumor growth inhibition at 7.5 mg/kg administered as oral gavage for 7 days daily relative to vehicle-treated control; assay type: functional, organism-based; outline: as §4
[15] = Kinetic solubility in DMEM buffer at 10 uM after 4 hrs in presence of EDTA by HPLC-MS/MS analysis; assay type: physicochemical; conditions: DMEM buffer with EDTA; read-out: Kinetic_solubility
Outline: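 10 μM (nominal) in DMEM plus 0.4% FBS with 2 mM EDTA and 1% DMSO final. Stirred 4 h (250 rpm, rt), then centrifuged. Supernatant diluted 1:100 in MeCN with internal standard and measured by HPLC–MS/MS. Mean of recovered concentration reported with ±.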

[16] = target: T1, Fibroblast growth factor 2; assay: Binding affinity to human recombinant FGF2 at 8 to 150 uM treated for 4 mins measured after 10 mins by surface plasmon resonance spectroscopic analysis; outline: as §5
[17] = target: T1, Fibroblast growth factor 2; assay: Inhibition of human recombinant FGF2 assessed as suppression of FGFR1 phosphorylation in mouse LLC cells at 100 uM incubated for 20 mins by Western blot analysis; assay type: cell-based; outline: as §8
[18] = Kinetic solubility in DMEM buffer/1% DMSO assessed as recovered drug level at 3 uM after 4 hrs by HPLC-MS/MS analysis; assay type: physicochemical; conditions: DMEM buffer with 1% DMSO; read-out: Drug recovery; outline: as §6
NCI-H520 [19] = assay: Antiproliferative activity against human NCI-H520 cells at 0.3 to 10 uM incubated for 72 hrs by PI-staining based flow cytometry; assay type: functional, cell-based; outline: as §1
[20] = Kinetic solubility in DMEM buffer/1% DMSO assessed as recovered drug level at 6 uM after 4 hrs by HPLC-MS/MS analysis; assay type: physicochemical; conditions: DMEM buffer with 1% DMSO; read-out: Drug recovery; outline: as §6
[21] = target: T1, Fibroblast growth factor 2; assay: Inhibition of human recombinant FGF2 assessed as reduction in HSPG/FGF2/[…] interaction by measuring FGF2 mediated […]-CHO-flg-1A-luc cell to CHO-K1 cell adhesion at 100 uM incubated for 2 hrs by luciferase assay; assay type: cell-based; outline: as §3
Lewis lung carcinoma [22] = assay: Antiproliferative activity against mouse LLC cells at 0.3 to 10 uM incubated for 48 hrs by PI-staining based flow cytometry; assay type: functional, cell-based; outline: as §2

IC50 (NCI-H520 [1]) [µM]	IC50 [3] [µM]	solubility kinetic at 4 h, 10 µM [6] [µM]	pKa [7]	Kinetic_solubility [8]	concentration at 0.5 h [10] [nM]	SMILES	IC50 [2] [µM]	Activity (Lewis lung carcinoma [4])	Activity (Mus musculus [11])	Activity (Mus musculus [13])	TGI (Lewis lung carcinoma [14])	also measured
4.1	10	–	–	–	–	C[C@]12CC[C@H]3[C@@H](CC=C4C[C@@H](O)CC[C@@]43C)[C@@H]1CC[C@@H]2C(O)CC(O)(C(F)(F)F)C(F)(F)F (some centres undefined)	2	Active	–	–	–	–
4.1	10	10.7 (≈ 5.18 µg/mL)	9.04	soluble	316	C[C@]12CC[C@H]3[C@@H](CC=C4C[C@@H](O)CC[C@@]43C)[C@@H]1CC[C@@H]2[C@@H](O)CC(O)(C(F)(F)F)C(F)(F)F	2	Active	Non-toxic	Non-toxic	Active	Activity [5]: Dose-dependent effect; Kd [5]: 40 µM; inhibition [9]: Active; Kinetic_solubility [12]: Insoluble
–	–	2.1 (≈ 1.02 µg/mL)	9.08	Insoluble	128	C[C@]12CC[C@H]3[C@@H](CC=C4C[C@@H](O)CC[C@@]43C)[C@@H]1CC[C@@H]2[C@H](O)CC(O)(C(F)(F)F)C(F)(F)F	–	–	Non-toxic	Non-toxic	inactive	solubility kinetic at 4 h, 10 µM [15]: 1.73 µM; Activity [16]: inactive; inhibition [17]: inactive; solubility kinetic at 4 h, 3 µM [18]: 1.4 µM (≈ 0.678 µg/mL); Activity (NCI-H520 [19]): inactive; solubility kinetic at 4 h, 6 µM [20]: 1.7 µM (≈ 0.824 µg/mL); inhibition [21]: inactive; Activity (Lewis lung carcinoma [22]): inactive
